Results published in PubChem BioAssay AID2247 (Johns Hopkins Ion Channel Center, 2010).
Hit rate of the full screen: of about 300,000 compounds, about 1,200 (0.4%) were called active.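 How the source made its calls: active means B-score over 3 SD under the library average, no early fluorescence shift, positive overall ratio signal; inactive means the rest.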 Many of the other results were omitted from the sample, so actives are more common in it than they were.

Target: Short transient receptor potential channel 4 (Mus musculus) (UniProt Q9QUQ5)
Sequence (Q9QUQ5 whole entry, looked up): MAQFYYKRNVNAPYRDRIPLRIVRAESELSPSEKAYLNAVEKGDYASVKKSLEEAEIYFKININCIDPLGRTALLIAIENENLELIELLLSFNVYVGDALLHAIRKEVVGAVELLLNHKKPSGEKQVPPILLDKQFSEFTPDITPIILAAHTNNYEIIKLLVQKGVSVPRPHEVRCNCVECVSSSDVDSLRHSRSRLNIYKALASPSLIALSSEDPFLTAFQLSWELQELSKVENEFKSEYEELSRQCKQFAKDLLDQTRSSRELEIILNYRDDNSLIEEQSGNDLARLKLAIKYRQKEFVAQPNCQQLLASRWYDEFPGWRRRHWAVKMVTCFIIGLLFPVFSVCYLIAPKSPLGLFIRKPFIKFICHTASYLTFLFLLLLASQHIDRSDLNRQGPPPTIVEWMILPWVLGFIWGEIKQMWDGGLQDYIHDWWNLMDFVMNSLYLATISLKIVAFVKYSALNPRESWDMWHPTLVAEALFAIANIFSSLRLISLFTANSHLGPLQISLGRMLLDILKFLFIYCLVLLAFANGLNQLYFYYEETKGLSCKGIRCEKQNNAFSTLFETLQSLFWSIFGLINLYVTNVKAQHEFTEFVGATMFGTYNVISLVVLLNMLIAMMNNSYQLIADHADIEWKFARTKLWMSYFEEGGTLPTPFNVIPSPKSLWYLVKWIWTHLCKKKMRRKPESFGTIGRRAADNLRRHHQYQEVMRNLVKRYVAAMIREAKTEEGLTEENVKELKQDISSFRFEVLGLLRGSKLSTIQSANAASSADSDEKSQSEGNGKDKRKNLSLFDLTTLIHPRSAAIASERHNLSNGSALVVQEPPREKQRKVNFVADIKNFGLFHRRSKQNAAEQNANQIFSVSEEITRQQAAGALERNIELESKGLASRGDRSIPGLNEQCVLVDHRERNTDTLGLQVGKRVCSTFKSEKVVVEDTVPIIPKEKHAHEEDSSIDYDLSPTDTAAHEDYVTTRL
Test: inhibitors of mouse TRPC4 channel, primary screen, Fluo4 calcium, HEK293 TRPC4beta/mu-opioid cells (AID 2247)
Conditions: DAMGO-evoked Fluo4 calcium flux, at 10 µM; hits give low values
Outline: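 Material: HEK293 cells with stable TRPC4beta plus mu-opioid receptor expression; probe or stimulus: DAMGO in two steps, submaximal then maximal; technique: Fluo4 calcium fluorescence by kinetic imaging, 5 s 1 Hz baseline; measure: integrated fluorescence ratio relative to baseline, converted to per-well B score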

SMILES | B-score
CCOC(=O)/C(C#N)=C/c1cn(CCC(=O)O)nc1-c1ccc(Br)cc1 | inactive
CCOc1ccc(Cn2c(SCCCCC#N)nc3c2c(=O)n(C)c(=O)n3C)cc1OCC | -5 (active)
N#Cc1c(NC(=O)CCCl)sc2c1CCCCC2 | inactive
Cc1ccc(NS(=O)(=O)c2ccc(C)c(NC(=O)COc3ccc4ccccc4c3)c2)c(C)c1 | inactive
O=C(c1cc(C(=O)N2CCN(c3ccc(F)cc3)CC2)cc([N+](=O)[O-])c1)N1CCN(c2ccc(F)cc2)CC1 | inactive
c1ccc(-c2ccccc2OCCN2CCCCC2)cc1 | inactive
CC(C)(C)c1cc2cccnc2n1Cc1ccccc1 | -7 (active)
Cc1ccc(NC(=O)CSc2nc(=O)n(CCN(C)C)c3c2CCCC3)c(C)c1 | inactive
CCCCCCCCCCOC(=O)Cn1c(COc2cccc(OC)c2)[n+](C)c2ccccc21 | -6 (active)
COc1ccccc1CC(=O)Nc1ccc(F)cc1F | inactive
COc1ccc(/C=N/Nc2ncnc3sc4c(c23)CCCC4)cc1O | inactive
Nc1ccc(Cl)c(S(=O)(=O)Nc2ccccc2Cl)c1 | inactive
Cc1c(CCOC(=O)CC23CC4CC(CC(C)(C4)C2)C3)sc[n+]1Cc1ccc([N+](=O)[O-])cc1 | inactive
Cn1c(SCC(=O)N2CCCc3ccccc32)nc2ccccc2c1=O | inactive
CC1(C)S[C@@H]2[C@H](NC(=O)COc3ccccc3)C(=O)N2C1C(=O)OCc1ccccc1 (some centres not stated) | inactive
CSCC[C@H](NC(=O)NCc1cccs1)C(=O)O | inactive
CCc1ccc(C(=O)COC(=O)c2ccco2)cc1 | inactive
CC(=O)Nc1ccc(NC(=O)C2CCCN2S(=O)(=O)c2cccc(C(F)(F)F)c2)cc1 (configuration not stated) | inactive
COc1ccc(C(=O)C2CCCN(Cc3ccc4nonc4c3)C2)c(C)c1 (configuration not stated) | inactive
CCCCCCCCCCOC(=O)Cn1c(COc2ccc(C)cc2)[n+](C)c2ccccc21 | inactive
Cc1ccc(-n2c(C)cc(/C=N\NC(=O)CC(=O)NC(C)C)c2C)cc1 | inactive
Cc1ccccc1N(C(=O)Cc1cccs1)C(C(=O)NC1CCCCC1)c1cn(C)nc1C (configuration not stated) | inactive

SMILES | B-score
Fc1ccccc1COc1ccccc1CNCc1ccncc1 | -7 (active)
O=C(COC(=O)c1ccc(F)cc1)NCCCc1ccccc1 | inactive
Cc1ccc(-n2c(C)cc(C(=O)CSc3nnc4ccccn34)c2C)cc1 | inactive
Cc1cc(NC(=O)CN2C(=O)NC(C)(CCc3ccccc3)C2=O)no1 (configuration not stated) | inactive
Cc1c(Cl)c([N+](=O)[O-])nn1CC(=O)NCCCN1CCOCC1 | inactive
Cn1c(C(=O)N2CCCC(C(=O)NCc3ccccc3)C2)cc2sccc21 (configuration not stated) | inactive
CC(C)c1ccc(S(=O)(=O)N2CCC3(CC2)OCCO3)cc1 | inactive
CC1CCCN(CCOCCOc2ccccc2-c2ccccc2)C1 (configuration not stated) | -7 (active)
Cc1ccc(O)c(CNc2nc3ccccc3n2C)c1 | inactive
COc1ccc(C(=O)N/N=c2\oc3ccccc3cc2C(N)=O)cc1 | inactive
COc1cccc2cc(C(N)=O)/c(=N\NC(=O)c3ccccc3)oc12 | -6 (active)
COc1ccc(C(=O)Nc2ccc(-n3nncc3C(C)(C)C)cc2)cc1 | inactive
O=C(COC(=O)/C=C/c1cccc(Cl)c1)NCCc1ccccc1 | inactive
O=C(Nc1ccc(N2CCCCC2)cc1)c1cc(S(=O)(=O)N2CCOCC2)ccc1F | inactive
CC(c1ccccn1)N(C)C(=O)c1ccc2nc(Cc3cccc(Cl)c3)oc2c1 (configuration not stated) | inactive
CC(C)n1c(NCc2c[nH]c3ccccc23)nc2ccccc21 | -8 (active)
COc1cccc(N(CC(=O)NCc2ccccc2)C(=O)CCC(=O)Nc2nccs2)c1 | inactive
Cc1cc(C)c2cc(CN(Cc3nnnn3Cc3ccc(F)cc3)C3CCCC3)c(=O)[nH]c2c1 | inactive
CC(C)Oc1ccc(CCC(=O)NNC(=S)NCc2ccccc2)cc1 | -6 (active)
CC1CCCCC1NC(=O)/C(C#N)=C/C=C/c1ccccc1[N+](=O)[O-] (configuration not stated) | inactive
CCOC(=O)N1CCN(S(=O)(=O)N2CCCC(C(=O)NCCCN3CCC(C)CC3)C2)CC1 (configuration not stated) | inactive
COc1cc2ccccc2cc1C(=O)N1CCOCC1 | inactive

SMILES | B-score
COc1ccc(CN2CCCC(CNC(=O)c3ccc(F)cc3)C2)cc1OC (configuration not stated) | -6 (active)
O=C(/C=C/NNC(=O)c1cccc(Br)c1)c1ccccc1 | inactive
CCCc1c(C(=O)N/N=C(\C)CCc2ccc(OC)cc2)nnn1-c1nonc1N | inactive
COc1cc(CNC2CCCC2)c(Br)cc1OCc1ccccc1 | -6 (active)
O=[N+]([O-])c1ccccc1S(=O)(=O)Nc1cccc2cccnc12 | inactive
COc1ccc(N(Cc2cc3ccc(C)cc3[nH]c2=O)S(=O)(=O)c2ccccc2)cc1 | inactive
CC1CCN(CCCn2c(SCC(=O)NC3CCCC3)nc3ccccc3c2=O)CC1 | inactive
COn1c(-c2ccc(Cl)cc2Cl)nc2ncccc21 | inactive
Cc1ccc(Cn2nnc3c(=O)[nH]c(C4CCN(S(=O)(=O)/C=C/c5ccccc5)CC4)nc32)cc1 | inactive
CC(C)(O)C#Cc1ccc(CN2CCC(CO)(CCc3ccccc3)CC2)cc1 | inactive
N#C/C(=C/c1ccc(Cl)cc1)NC(=O)c1ccccc1 | inactive
O=C(COC(=O)c1ccc([N+](=O)[O-])cc1Cl)NC(=O)c1ccccc1 | inactive
Cc1cc(CNC(=O)c2cccc([N+](=O)[O-])c2)c2ccccc2n1 | inactive
CCc1ccc2oc(=O)cc(CN3CCCCC3C)c2c1 (configuration not stated) | inactive
Cc1cccc(-c2ncc(CN3CCC(CO)(CCCc4ccccc4)CC3)cn2)c1 | inactive
COc1ccc(N2C(=O)C3C(C2=O)C(C(=O)c2ccccc2)N2CCCC32)cc1 (configuration not stated) | inactive
Cc1c(CN2CCC(n3nccc3NC(=O)CCc3ccccc3)CC2)cnn1C | -7 (active)
Cc1cccc2cc(CN(Cc3nnnn3Cc3ccccc3)C3CCCC3)c(=O)[nH]c12 | -7 (active)
COc1ccc(-n2cc(CN(C)Cc3n[nH]c(=O)[nH]3)c(-c3cccc(F)c3)n2)cc1 | inactive
COc1ccc(NC(=O)NC2CC3CCCC(C2)N3Cc2ccccc2)cc1 (configuration not stated) | inactive
CCC1(c2ccccc2)NC(=O)N(CC(=O)c2ccc3c(c2)OCO3)C1=O (configuration not stated) | inactive
CC(C)Cc1nc(Cl)c(C#N)c2c1CCC2 | inactive

SMILES | B-score
N/C(=N\OC(=O)Nc1ccccc1)c1ccno1 | inactive
Cc1noc(C)c1COc1ccccc1C(=O)N(C)CC(=O)Nc1cccc(F)c1 | inactive
Cc1nc2c(c(C)nn2-c2ccccc2)c(C)c1C | inactive
CCCCC(c1nnnn1CS(=O)(=O)c1ccc(C)cc1)N1CCC(C(N)=O)CC1 (configuration not stated) | inactive
COc1cc(CN2CCC(C(N)=O)CC2)ccc1OCc1ccccc1 | inactive
C[N+](C)(C)CCOP(=O)([O-])OC[C@H](O)CO | inactive
O=C(NNC(=S)NCc1ccccc1)c1ccc(OC(F)F)cc1 | inactive
O=C(c1cc2cc(F)ccc2[nH]1)N1CCN(c2ccc(F)cc2)CC1 | inactive
COc1ccc(-c2cc(C(=O)N(C)Cc3ccccc3)c3ccccc3n2)cc1 | inactive
O=C(Nc1nnc(C2=COCCO2)o1)c1ccc([N+](=O)[O-])s1 | inactive
CN(C)c1cc(N)c2ccccc2n1 (tested in a mixture with another compound) | -5 (active)
Cc1ccc(-c2cc(=O)[nH]c(NCc3ccccc3)n2)cc1 | inactive
CC(C)Cc1nc(N2CCOCC2)c(C#N)c2c1CCC2 | -6 (active)
Cc1onc(-c2c(Cl)cccc2Cl)c1C(=O)NNC(=O)c1c(-c2c(Cl)cccc2Cl)noc1C | inactive
CN(Cc1ccccc1F)C(=O)C(Cc1ccccc1)NC(=O)c1ccccc1 (configuration not stated) | inactive
COc1ccc(Cc2nc3ccc(C(=O)NCC4CCOCC4)cc3o2)cc1OC | inactive
Cc1ccc(S(=O)(=O)CC(=O)Nc2sc(C)c(C)c2C(N)=O)cc1 | inactive
CC(C)n1c(COc2ccccc2)nc2ccccc21 | inactive
Cc1nn(-c2ccccc2)c2[nH]c(C(F)(F)F)cc(=O)c12 | -7 (active)
COc1ccc(NC(=O)CN(C)C(=O)c2cc(-c3ccc(C)o3)nc3ccccc23)cc1 | inactive
CC1CC(C)CN(CCCNC(=O)c2csc3c2CCCCC3)C1 (configuration not stated) | inactive
CCN(CC)S(=O)(=O)c1ccc(Cl)c(C(=O)NCCN2CCOCC2)c1 | inactive

SMILES | B-score
Cc1cccc(C2C3=C(CCCC3=O)N=C3c4ccccc4C(=O)C32)c1 (configuration not stated) | inactive
CCC(O)C1CCN(Cc2cn(-c3ccc(OC)cc3)nc2-c2cccc(F)c2)CC1 (configuration not stated) | -8 (active)
CC(C)(C)c1cc2cccnc2n1Cc1cccc(F)c1 | -6 (active)
OCC1(CCc2ccccc2)CCN(Cc2ccc3nsnc3c2)CC1 | -7 (active)
O=C(NC1CC1)C1CCCN(C(=O)NC2CCCCC2)C1 (configuration not stated) | inactive
Nc1nc(-c2ccccc2)cc(-c2ccccc2)n1 | inactive
Cc1ccc(CNC(=O)C(=O)c2cn(CC(=O)N3CCCC3)c3ccccc23)cc1 | inactive
c1ccc(Nc2n[nH]nc2-c2ccccc2)cc1 | -6 (active)
CCCC(=O)C1CCN(Cc2ccccc2)CC1 | inactive
Cc1sc(NC(=O)C2C3CCC(O3)C2C(=O)O)c(C(=O)OC(C)C)c1-c1ccc(Cl)cc1 (configuration not stated) | inactive
CCn1cc(CN2CCC(n3nccc3NC(=O)CCCc3ccccc3)CC2)c(C)n1 | inactive
CC1CN(CCCOc2ccccc2-c2ccccc2)CC(C)O1 (configuration not stated) | inactive
O=C(O)c1ccccc1C(=O)NC1=NN(c2ccccc2)CC1 | inactive
NS(=O)(=O)c1ccc(CCNc2nc(C(F)(F)F)nc3ccccc23)cc1 | inactive
Cc1onc(-c2c(F)cccc2Cl)c1C(=O)N(C)CC(=O)Nc1cccc(F)c1 | -7 (active)
CCCc1cc(=O)[nH]c(SCC(=O)Nc2sc3c(c2C#N)CCCC3)n1 | -6 (active)
CN(C)CCN(C(=O)C1CCCCC1)c1nc2cc3c(cc2s1)OCO3 | -6 (active)
O=C(CN1CCOc2ccccc21)N1CCC(Cc2ccccc2)CC1 | inactive
N#Cc1cccc(Nc2c3c(nc4ccccc24)CCCC3)c1 | inactive
